Calls of active or inactive are those of the source. The calls are words filed in the database; no cut-off is given here.
Assays:
[1] = test system: Mus musculus; experiment: Anticonvulsant activity in CD1 mouse assessed as protection against 32 mA-current- for 3 secs induced seizure at 100 mg/kg, ip after 0.5 hrs by 6Hz psychomotor seizure test; type: functional
In short: (§1)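 Male CD-1 mice given 100 mg/kg ip in 0.5% methylcellulose, four per time point. Corneal stimulation at 32 mA, 0.2 ms monopolar rectangular pulses at 6 Hz for 3 s, from a constant-current device. A mouse was protected if it resumed normal exploratory behavior within 10 s. Reported as number protected over number tested.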

[2] = species on record: Mus musculus; experiment: Protection index, ratio of TD50 for CD1 albino mouse to ED50 for protection against maximal electroshock-induced seizures in CD1 albino mouse
In short: (§2)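 Quantitation in male CD-1 mice dosed ip at the previously estimated time of peak effect. Seizures were induced by MES or by sc pentylenetetrazole 85 mg/kg; rotarod at 10 rpm assessed motor impairment. Groups of six, at least three doses giving 10-90% effect.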

[3] = species on record: Rattus norvegicus; experiment: Displacement of [3H]BTX from voltage-sensitive Na+ channel site 2 in rat cerebral cortex synaptoneurosomes at 100 uM after 60 mins by liquid scintillation spectroscopic analysis; type: tissue-based
In short: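 Cerebral cortex synaptoneurosomes from rat, tested at 100 µM for inhibition of specific [3H]BTX binding to the voltage-sensitive Na+ channel site 2. Reported as % inhibition of control specific binding; run commercially.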

[4] = test system: Mus musculus; experiment: Anticonvulsant activity in CD1 albino mouse assessed as protection against subcutaneous pentylenetetrazole-induced seizures at 300 mg/kg, ip after 0.5 hrs; type: functional, organism-based
In short: (§3)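 Male CD-1 mice (16-26 g), compounds ip in 0.5% methylcellulose/water at 30, 100 or 300 mg/kg, 3-4 per group. At 0.5 or 4 h, pentylenetetrazole 85 mg/kg was injected sc. Protection was absence of clonic convulsions (at least 5 s) over a 30 min observation. Minimum active dose recorded.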

[5] = test system: Mus musculus; experiment: Anticonvulsant activity in CD1 albino mouse assessed as protection against maximal electroshock-induced seizures at 100 to 300 mg/kg, ip after 0.5 hrs; type: functional; settings: read-out: MED
[6] = test system: Mus musculus; experiment: Anticonvulsant activity in CD1 mouse assessed as protection against 32 mA-current- for 3 secs induced seizure at 100 mg/kg, ip after 1 hrs by 6Hz psychomotor seizure test; type: functional; in short: as §1
[7] = test system: Mus musculus; experiment: Anticonvulsant activity in ip dosed CD1 albino mouse assessed as protection against maximal electroshock-induced seizures; type: functional
[8] = test system: Mus musculus; experiment: Local anesthetic activity in CD1 albino mouse assessed prolongation of time reaction at 2 % concentration after 20 secs by tail immersion test relative to vehicle control; type: functional
In short: (§4)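 Compound at 1 or 2% in 0.5% methylcellulose, injected sc (0.2 ml) about 1 cm from the tail root of male CD-1 mice. After 15 min, the distal 3 cm of the tail was immersed in 50 ± 0.5 °C water and withdrawal time measured, cut off at 20 s. n=8; mean ± SEM; % prolongation relative to vehicle.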

[9] = test system: Mus musculus; experiment: Antinociceptive activity in CD1 albino mouse assessed as reduction of formalin-induced licking response in inflammatory phase at 87.36 mg/kg, ip preincubated for 1 hr measured after 25 to 30 mins; type: functional; parameters: scale not given: the % may be the effect or the level left
[10] = test system: Mus musculus; experiment: Antinociceptive activity in CD1 albino mouse assessed as reduction of formalin-induced licking response in inflammatory phase at 87.36 mg/kg, ip preincubated for 1 hr measured after 15 to 20 mins; type: functional; parameters: scale not given: the % may be the effect or the level left
[11] = test system: Mus musculus; experiment: Neurotoxicity in CD1 albino mouse assessed as acute motor impairment at 300 mg/kg, ip measured after 0.5 hrs by rotarod test; type: toxicity, organism-based; settings: in vivo
In short: (§5)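 Male CD-1 mice given 30, 100 or 300 mg/kg ip in 0.5% methylcellulose, tested at 0.5 and 4 h. Motor impairment was scored as failure to keep balance for at least 1 min on a rod rotating at 10 rpm. Minimum dose causing impairment reported.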

[12] = test system: Mus musculus; experiment: Anticonvulsant activity in CD1 albino mouse assessed as protection against maximal electroshock-induced seizures at 100 to 300 mg/kg, ip after 4 hrs; type: functional; settings: read-out: MED
[13] = test system: Mus musculus; experiment: Antinociceptive activity in CD1 albino mouse assessed as reduction of formalin-induced licking response in neurogenic phase at 87.36 mg/kg, ip preincubated for 1 hr measured after 5 mins; type: functional, organism-based
[14] = test system: Mus musculus; experiment: Anticonvulsant activity in ip dosed CD1 albino mouse assessed as time to peak effect; type: functional; in short: as §2
[15] = Neurotoxicity in ip dosed CD1 albino mouse assessed as acute motor impairment by rotarod test; type: toxicity, organism-based; settings: in vivo; in short: as §2
[16] = test system: Mus musculus; experiment: Neurotoxicity in CD1 albino mouse assessed as acute motor impairment at 300 mg/kg, ip after 4 hrs by rotarod test; type: toxicity, organism-based; settings: in vivo; in short: as §5
[17] = test system: Mus musculus; experiment: Anticonvulsant activity in CD1 albino mouse assessed as protection against subcutaneous pentylenetetrazole-induced seizures at 300 mg/kg, ip after 4 hrs; type: functional, organism-based; in short: as §3
[18] = test system: Mus musculus; experiment: Local anesthetic activity in CD1 albino mouse assessed prolongation of time reaction at 1 % concentration after 20 secs by tail immersion test relative to vehicle control; type: functional; in short: as §4
[19] = test system: Mus musculus; experiment: Neurotoxicity in CD1 albino mouse assessed as acute motor impairment at 100 to 300 mg/kg, ip after 4 hrs by rotarod test; type: toxicity, organism-based; settings: in vivo; in short: as §5
[20] = test system: Mus musculus; experiment: Protection index, ratio of TD50 for CD1 albino mouse to ED50 for protection against subcutaneous pentylenetetrazole-induced seizures in CD1 albino mouse; in short: as §2
[21] = test system: Mus musculus; experiment: Antinociceptive activity in CD1 albino mouse assessed as reduction of formalin-induced licking response in neurogenic phase at 32.08 mg/kg, ip preincubated for 4 hrs measured after 5 mins; type: functional; parameters: scale not given: the % may be the effect or the level left
[22] = test system: Mus musculus; experiment: Anticonvulsant activity in ip dosed CD1 albino mouse assessed as protection against subcutaneous pentylenetetrazole-induced seizures; type: functional; in short: as §2
[23] = test system: Mus musculus; experiment: Antinociceptive activity in CD1 albino mouse assessed as reduction of formalin-induced licking response in inflammatory phase at 32.08 mg/kg, ip preincubated for 4 hrs measured after 25 to 30 mins; type: functional; parameters: scale not given: the % may be the effect or the level left
[24] = test system: Mus musculus; experiment: Antinociceptive activity in CD1 albino mouse assessed as reduction of formalin-induced licking response in inflammatory phase at 32.08 mg/kg, ip preincubated for 4 hrs measured after 15 to 20 mins; type: functional; parameters: scale not given: the % may be the effect or the level left
[25] = test system: Mus musculus; experiment: Antinociceptive activity in CD1 albino mouse assessed as reduction of formalin-induced licking response in inflammatory phase at 75.60 mg/kg, ip preincubated for 4 hrs measured after 20 to 25 mins; type: functional; parameters: scale not given: the % may be the effect or the level left
[26] = test system: Mus musculus; experiment: Antinociceptive activity in CD1 albino mouse assessed as reduction of formalin-induced licking response in neurogenic phase at 75.60 mg/kg, ip preincubated for 4 hrs measured after 5 mins; type: functional; parameters: scale not given: the % may be the effect or the level left
[27] = test system: Mus musculus; experiment: Anticonvulsant activity in CD1 albino mouse assessed as protection against subcutaneous pentylenetetrazole-induced seizures at 100 to 300 mg/kg, ip after 4 hrs; type: functional; settings: CD1, 4 h, read-out: MED; in short: as §3
[28] = test system: Mus musculus; experiment: Antinociceptive activity in CD1 albino mouse assessed as reduction of formalin-induced licking response in inflammatory phase at 75.60 mg/kg, ip preincubated for 4 hrs measured after 25 to 30 mins; type: functional; parameters: scale not given: the % may be the effect or the level left
[29] = test system: Mus musculus; experiment: Anticonvulsant activity in CD1 albino mouse assessed as protection against subcutaneous pentylenetetrazole-induced seizures at 100 to 300 mg/kg, ip after 0.5 hrs; type: functional; settings: CD1, 0.5 h, read-out: MED; in short: as §3
[30] = test system: Mus musculus; experiment: Antinociceptive activity in CD1 albino mouse assessed as reduction of formalin-induced licking response in inflammatory phase at 75.60 mg/kg, ip preincubated for 4 hrs measured after 15 to 20 mins; type: functional; parameters: scale not given: the % may be the effect or the level left

CC1CC(=O)N(CC(=O)N2CCN(c3ccc(F)cc3)CC2)C1=O (stereo not drawn)
Activity [1]: 75%
Ratio TD50/ED50 [2]: >3.43
inhibition [3]: 36.6%
Activity [4]: inactive
minimal effective dose [5]: 300 mg/kg
Activity [6]: 75%
ED50 [7]: 87.4 mg/kg
Activity [8]: 12%
Activity [9]: 98%
Activity [10]: 95%
Activity [11]: Non-toxic
minimal effective dose [12]: 100 mg/kg
Activity [13]: inactive
Time [14]: 1 h
TD50 [15]: > 300 mg/kg
Activity [16]: Non-toxic
Activity [17]: inactive

CC1CC(=O)N(CC(=O)N2CCN(c3ccc(Cl)cc3)CC2)C1=O (stereo not drawn)
Ratio TD50/ED50 [2]: >15.59
inhibition [3]: 20.9%
Activity [4]: inactive
minimal effective dose [5]: 100 mg/kg
ED50 [7]: 32.1 mg/kg
Activity [8]: 124%
Activity [11]: Non-toxic
minimal effective dose [12]: 30 mg/kg
Activity [18]: 26%
MTC [19]: 300 mg/kg
Time [14]: 4 h
Ratio TD50/ED50 [20]: >2
TD50 [15]: > 500 mg/kg
Activity [21]: 76%
ED50 [22]: > 250 mg/kg
Activity [23]: 86%
Activity [17]: inactive
Activity [24]: 91%

CC1CC(=O)N(CC(=O)N2CCN(c3ccc(Cl)c(Cl)c3)CC2)C1=O (stereo not drawn)
Activity [25]: 95%
Ratio TD50/ED50 [2]: 3.48
inhibition [3]: 33.4%
Activity [26]: 61%
minimal effective dose [5]: 300 mg/kg
ED50 [7]: 75.6 mg/kg
Activity [8]: 14%
minimal effective dose [27]: 100 mg/kg
Activity [28]: 95%
Activity [11]: Non-toxic
minimal effective dose [12]: 100 mg/kg
minimal effective dose [29]: 100 mg/kg
Activity [30]: 100%
Time [14]: 1 h
Ratio TD50/ED50 [20]: 4.86
TD50 [15]: 263 mg/kg
ED50 [22]: 54.1 mg/kg
Activity [16]: Non-toxic
